Entries after “also recorded” stand apart in the source; their conditions may differ. Where two headings read alike, the source gives them in different places. Values belong to the molecule of their own block, whether it stands above or below them.
What was measured:
[1] = human liver microsomes; ref Seguin et al., 2019; cited from earlier work
[2] = Rainbow trout liver S9 substrate depletion assay; assay type: in vitro ADME, rainbow trout (Oncorhynchus mykiss); details: for Depletion / biotransformation in RT-S9 assay (in words): active RT-S9, tested individually, up to 2 h
[3] = In vitro half-life with human liver microsomes; assay type: in vitro ADME
[4] = Baseline equilibrium BCF predicted from DMLW and phospholipid content; parameters: species or system fish; details: fML of 1%
[5] = ref Chen et al., 2016, cited from earlier work; for CLint,in vivo: RT-S9
[6] = RT-S9 substrate depletion assay, cationic surfactants tested as mixtures of six; assay type: in vitro ADME, rainbow trout (Oncorhynchus mykiss); details: for Clearance rate in mixture compared with single-compound assay (in words): Mixture 1; for CLint,in vivo lower in mixture than tested individually: Mixture 2
[7] = 14C-labeled, 1.1 × 10^6 cells/ml, by 2.5 h; ref Bernhard et al., 2006; cited from earlier work
[8] = N-demethylation metabolite formation in RT-S9 assay; assay type: in vitro ADME, rainbow trout (Oncorhynchus mykiss); details: for 1° alkylamine product present at last time point as % of removed parent: 120 min; for Time of peak concentration of 2° alkylamine metabolite: 2-h RT-S9 assay
Outline: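 Trout liver S9 (2 mg/ml protein) with 2 mM NADPH, 2 mM UDPGA, 0.1 mM PAPS, 5 mM GSH and alamethicin, pH 7.8, 11 °C; substrate starts at about 1.0 µM. Sampled at 0, 20, 40, 60, 90 and 120 min and quenched in ice-cold acetonitrile. N-demethylated products scanned by LC–MS/MS and quantified against external standards. Metabolite mass divided by parent mass removed at the same time point.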

[9] = Cofactor-limited depletion of T12 in RT-S9 assay; assay type: in vitro ADME, rainbow trout (Oncorhynchus mykiss)
Outline: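 Pooled liver S9 from five trout, 2 mg/ml protein, in 100 mM PPBS pH 7.8 with 10 μg/ml alamethicin, at 11 °C; substrate starts at about 1.0 µM. Duplicate six-sample time series over 60 min, either with no added cofactors, NADPH (2 mM) alone, NADPH plus UDPGA (2 mM), GSH (5 mM) or PAPS (0.1 mM), or all cofactors. Parent and N-demethyl product measured by LC–MS/MS.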

SMILES: CCCCCCCCCC[N+](C)(C)Cc1ccccc1.[Cl-] [BAC10]
In vitro half-life [1]: 1 min

SMILES: CCCCCCCCCCCCCCCC[N+](C)(C)Cc1ccccc1 [BAC16]
In vitro half-life [1]: 15 min

SMILES: CCCCCCCCCC[N+](C)(C)CCCCCCCCCC [DDAC, didecyldimethylammonium chloride]
Factor by which BCFbaseline estimate exceeds empirical BCF or BAF [4]: 420

SMILES: CCCCCCCCN [P8]
Depletion / biotransformation in RT-S9 (in words) [5]: no significant depletion

SMILES: CCCCCCCCCN [P9, Nonylamine]
Clearance rate in mixture compared with single-compound assay (in words) [6]: not significantly different

SMILES: CCCCCCCCCCCCN [P12, Dodecylamine]
CLint,in vivo [5]: 37 ml h^–1 g liver^–1 | Depletion / biotransformation in RT-S9 assay (in words) [2]: No significant depletion

SMILES: CCCCCCCCCCCC(=O)OCCN [P12‐Ac, 2-aminoethyl laurate]
Clearance rate relative to alkylamine analog P12 ([2]; RT-S9 assay): 10 times higher

SMILES: CCCCCCCCCCCCCN [P13, Tridecylamine]
Factor by which BCFbaseline estimate exceeds empirical BCF or BAF [4]: 10 | Predicted BCFbaseline [4]: 14,000 L kg^–1

SMILES: CCCCCCCCCCCCCCN [P14, Tetradecylamine]
Depletion / biotransformation in RT-S9 assay (in words) [2]: No significant depletion

SMILES: CCCCCCCCCCCCCCCCN [P16, Hexadecylamine]
Concentration remaining, % of starting value [7]: 56.0 ± 1.3% | Factor by which BCFbaseline estimate exceeds empirical BCF or BAF [4]: 70 | Depletion / biotransformation in RT-S9 assay (in words) [2]: No significant depletion; also recorded: no detectable biotransformation

SMILES: CCCCCCCC[N+](C)(C)C.[Cl-] [Q8]
Depletion / biotransformation in RT-S9 (in words) [5]: identical result

SMILES: CCCCCCCCCC[N+](C)(C)C.[Br-] [Q10, N,N,N-Trimethyldecylammonium bromide]
Depletion / biotransformation in RT-S9 assay (in words) [2]: no significant biotransformation

SMILES: CCCCCCCCCCCC[N+](C)(C)C.[Cl-] [Q12]
Depletion / biotransformation in RT-S9 (in words) [5]: identical result

SMILES: CCCCCCCCCCCCCC[N+](C)(C)C.[Cl-] [Q14, N,N,N-Trimethyltetradecylammonium chloride]
Factor by which BCFbaseline estimate exceeds empirical BCF or BAF [4]: 33 | Depletion / biotransformation in RT-S9 assay (in words) [2]: no significant biotransformation

SMILES: CCCCCCCCCCCCCCCC[N+](C)(C)C.[Cl-] [Q16, N,N,N-Trimethylhexadecylammonium chloride]
Depletion / biotransformation in RT-S9 assay (in words) [2]: no significant biotransformation

SMILES: CCCCCCCCNC [S8]
Depletion / biotransformation in RT-S9 (in words) [5]: negligible depletion

SMILES: CCCCCCCCN(C)C [T8, N,N-Dimethyloctylamine]
CLint,in vivo [5]: 184 ml h^–1 g liver^–1

SMILES: CCCCCCCCCN(C)C [T9, N,N-Dimethylnonylamine]
CLint,in vivo lower in mixture than tested individually [6]: 43% | Depletion / biotransformation in RT-S9 assay (in words) [2]: reduced below the limit of quantitation

SMILES: CCCCCCCCCCCCN(C)C [T12, N,N-Dimethyldodecylamine]
CLint,in vivo [5]: 472 ml h^–1 g liver^–1 | CLint,in vivo ([9]; RT-S9 with only NADPH added): 224 ml h^–1 g liver^–1 | Clearance (in words) ([9]; UDPGA or GSH in combination with NADPH, vs NADPH only): did not result in increased clearance | Depletion (in words) ([9]; active RT-S9, no added cofactors): no significant depletion | Depletion / biotransformation in RT-S9 assay (in words) [2]: reduced below the limit of quantitation

SMILES: CCCCCCCCCCCCCN(C)C [T13, N,N-Dimethyltridecylamine]
Clearance rate in mixture compared with single-compound assay (in words) [6]: not significantly different

The next lines start with results.

CLint,in vitro ([2]; RT-S9, present study, tested individually): 0.14 ml h^–1 mg protein^–1 | Depletion / biotransformation in RT-S9 assay (in words) [2]: significant depletion | HLM CLint,in vitro faster than RT-S9 CLint,in vitro ([3]; HLM vs present study RT-S9): approximately 100 times | CLint,in vitro corresponding to HLM half-life ([3]; from half-life of ref Seguin et al., 2019): 13.86 ml h^–1 mg protein^–1
SMILES: CCCCCCCCCCCC[N+](C)(C)Cc1ccccc1 [BAC12, Benzyldimethyldodecylammonium chloride]
In vitro half-life [1]: 3 min

Depletion / biotransformation in RT-S9 assay (in words) [2]: No significant depletion
SMILES: CCCCCCCCCCCCCC[N+](C)(C)Cc1ccccc1.[Cl-] [BAC14, Benzyldimethyltetradecylammonium chloride]

1° alkylamine product present at last time point as % of removed parent [8]: 10%
SMILES: CCCCCCCCCCNC [S10, N-Methyldecylamine]

CLint,in vivo lower in mixture than tested individually [6]: 50% | 1° alkylamine product present at last time point as % of removed parent [8]: 25%
SMILES: CCCCCCCCCCCCNC [S12, N-Methyldodecylamine]
CLint,in vivo [5]: 162 ml h^–1 g liver^–1

CLint,in vivo lower in mixture than tested individually [6]: 70% | Factor by which BCFbaseline estimate exceeds empirical BCF or BAF [4]: 49 | 1° alkylamine product present at last time point as % of removed parent [8]: 55%
SMILES: CCCCCCCCCCCCCCCCNC [S16, N-Methylhexadecylamine]

Clearance rate in mixture compared with single-compound assay (in words) [6]: not significantly different | Time of peak concentration of 2° alkylamine metabolite [8]: 20 min | Depletion / biotransformation in RT-S9 assay (in words) [2]: reduced below the limit of quantitation
SMILES: CCCCCCCCCCN(C)C [T10, N,N-Dimethyldecylamine]

Factor by which BCFbaseline estimate exceeds empirical BCF or BAF [4]: 3.1
SMILES: CCCCCCCCCCCCCCN(C)C [T14, N,N-Dimethyltetradecylamine]

Factor by which BCFbaseline estimate exceeds empirical BCF or BAF [4]: 42 | Time of peak concentration of 2° alkylamine metabolite [8]: 120 min
SMILES: CCCCCCCCCCCCCCCCN(C)C [T16, N,N-Dimethylhexadecylamine]

Factor by which BCFbaseline estimate exceeds empirical BCF or BAF [4]: 128
SMILES: CCCCCCCCCCCCCCCCCCN(C)C [T18, N,N‐dimethyloctadecylamine]
